Experimental data taken from the RNAGym collection of RNA variant scans (doi:10.1126/science.aae0568).
This sample holds only a part of the variants without activity.

B1: tRNA (parent)
chain: GUUCCGUUGGCGUAAUGGUAACGCGUCUCCCUCCUAAGGAGAAGACUGCGGGUUCGAGUCCCGUACGGAACG

Variants of: B1
Experiment: yeast fitness relative to wild type (ratio to wild type); higher = fitter; tRNA-Arg(CCU), competitive growth, 37 C, YPD
In short: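 Amplicons of the tRNA-Arg(CCU) gene were sequenced, 100-nucleotide paired-end, from the start population and from each end population of a pooled yeast competition. The competition, in six parallel replicates, lasted 24 hours in YPD at 37°C. Fitness relative to wild type was calculated from changes in genotype frequencies. Genotypes had to have ≥ 100 starting reads, and estimates < 0.5 were set to 0.5.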

Row | Variant | yeast fitness
1 | GUUCCGUGGGCGUAAUGGUAACGGGUCUCCCUCCUAAGGAAAAGACUGCGGGUUCGAGUCCCGUACGGUACG [U8G C24G G41A A69U] | ≤ 0.5
2 | GUUCCGUUGGCGUAAUGGUAACGCGUCUCCCUCCUAAGGCGCAGACUGCGGGUUCGAGUCCCGUACGGAACG [A40C A42C] | 0.619
3 | GUUCCGUUGGCGUAAUGGUAACGGGUCUCCCUCCUAAGGAGAAAACUGCGGGUUCGAGUCCCGUACGGAACG [C24G G44A] | 0.568
4 | GUUCCGCUGGCGUAAUGGUAACGCGUCUCCCUUCUAAGGAGAAGACUGCGGGCUCGAGUCCCGUACGGAACG [U7C C33U U53C] | 0.599
5 | GUUCUGUUGGCGUAAUGAUAACGCGUCUCCCUCCUAAGGUGAAGACCGCGGGCUCGAGUCCCGUACGAAACG [C5U G18A A40U U47C U53C G68A] | ≤ 0.5
6 | GUUCCGUUGGCGUAAUGGUAACGCGUCUCCGUCCUAAGGAGAAGAUUGCGGGUUCGAGUCCCGUUCGGAACG [C31G C46U A65U] | 0.789
7 | GUUCCGUUGGCGUAAUGGAAACGCGUCUCCCUCCUAAGGAGAAGACAGCGGGUUCGAGUCACGUACGGAACG [U19A U47A C61A] | 0.549
8 | GUUCCGUUGGCGUAAAGGUAACGCGUCUCCCUCCUAAGGAGAAGACUGCGGGUUCAAGUCCCGUACGGAACG [U16A G56A] | 0.875
9 | GUUCCGUUGGCGGAAUGGUAACGCGUCUCCCUCCUAAGGAGAAGACUGCGGGUUCGACUCCCGUACCGAACG [U13G G58C G67C] | 0.603
10 | GUUCCGUUGGCGUAAUCGUAACGCGUCUGCCUCCUACGGAGAAGACUGCGGGUUCGAGUCCCGCACGGAACG [G17C C29G A37C U64C] | 0.771
11 | GUUCCGUUGGCGUAAUGGUAACGCGUCUCCCUCCUAAGGAGAAGCGUGCGCGUUCGAGUCCCGUACGGAACG [A45C C46G G51C] | 0.546
12 | GUUCGGUUAGCGUAAUGGUAACGCCUUUCCCUCCUAAGGAGAAGACUGCGGGUUCAAGUCCCGUACGGAACG [C5G G9A G25C C27U G56A] | 0.6
13 | GUUCCGUUGGCGUAAUCGUAAAGCGUCUCCGUCCUAAGGAGAAGACUGCGGGUUGGAGUCCCGUACGAAACG [G17C C22A C31G C55G G68A] | 0.587
14 | GCUCCGUUGGCGUAAUGGUUACGCGUCACCCUCCUAAGGAGAAGACUGCGGGUUCGAGUCCCGUACUGAACG [U2C A20U U28A G67U] | 0.579
15 | GUUCCGUUGGCGUAAUGGUAACGCGUCUCCCUUCUAAGGAGACGACUGCGGGUUCGAGUCCCCUACGGAACG [C33U A43C G63C] | ≤ 0.5
16 | GUUCCGUUGGCGUAAGGGUAACGCGUCUCCCUCCUAAGGAGAAGACUGUGGGUUCCAGUCCCGUACGGAACG [U16G C49U G56C] | ≤ 0.5
17 | GUCCCGUUGGGGUAAUGGUAACGGGUCUCCCUCCUAAGGAGAAGACUGCGGGUGCGAGUCCCGUACGGAACG [U3C C11G C24G U54G] | ≤ 0.5
18 | GUUCCGUUAGCGUAAUGGUAACACCUCCCCCUCCUAAGGAGAAGACUGCGGGUUCGAGUCCCGUACGGAACG [G9A G23A G25C U28C] | ≤ 0.5
19 | GUUCAGUUGGCGUAAUGGUAACGCGUCUCCCUCCUAAGGAAAAGACUGCGGGUUCCAGUCCCGUCCGGAACG [C5A G41A G56C A65C] | ≤ 0.5

Row | Variant | yeast fitness
20 | GUUCCGUUGACGUAAUGGUAACGCGCCUCCCUCCUGAGGAGAAGACUGCGGGUUCAAGUCCCGUACGGAACG [G10A U26C A36G G56A] | ≤ 0.5
21 | GUUCCGUUGGCGUAAUGGUAACGAGUCUCCCUACUAAGGAGAAGACUGUGGGUGCGAGUCCCGUACGGACCG [C24A C33A C49U U54G A70C] | ≤ 0.5
22 | GUUCCGUUGGCGUAAUGGUAACGCGUCUCCCUCCUAAGGAGAAGAUUGCGGGUUCCAGUCCCGUACGGUACG [C46U G56C A69U] | 0.54
23 | GUUGCGUUGGCGAAAUGGUAACGCGUCUCCCUCCUAAGGAGAAGACUGCGGGUUCGAGUCCCAUACGGAACG [C4G U13A G63A] | ≤ 0.5
24 | GUUGCGUUGGCGUAAUGGUAGCGCGUCUCCCUCUUAAGGAGAACACUGCGGGUUGGAGUCCCGUACGGAACG [C4G A21G C34U G44C C55G] | ≤ 0.5
25 | GUACCGUUGGCGUAAUGGUAACGCGUGUCCCUCCUAAGGAGAAGACUGCGGGUUCGAGUCCCGUACGGCACG [U3A C27G A69C] | ≤ 0.5
26 | GUUCCGUUGGCGUAACGGUAACGCGUCUCCCUCCUAAGGAAAAGACUGUGGGUUCGAGUCCCGUACGGAACG [U16C G41A C49U] | 0.605
27 | GUUCCGUUGGCGUAAUGGUAACGCGUCUCCCUCCUAAGCAGAAGACUGCGGGUUUGAGUCCCGUACGGAACG [G39C C55U] | 0.572
28 | GUUCCGUUGGCCUAAUGGUAACGCGUCUCUCUCUUAAGGAGGAGACUGCGGGUUCGCGUCCCGUACGGAACG [G12C C30U C34U A42G A57C] | ≤ 0.5
29 | GGUCCGUUGGCGUAAUGGUAACGCGUCUCCCUCUCAAGGAGAAGACUGCGGGUUCGAGUCCCGUACGGAACG [U2G C34U U35C] | ≤ 0.5
30 | GUUCCGUUGACGUUAUGGUACCGCGUCUUCCUCCUAAGGAGAAGACUGCGGGUUCGAGUACCGUACGGAACG [G10A A14U A21C C29U C60A] | 0.647
31 | GUUCCGUUGGGGUAAUGGUAACGCGUCUCUCUCCUAUGGAGAAGACUGCGGGUUCGAGUCCCGUACGGAACG [C11G C30U A37U] | ≤ 0.5
32 | GUUCCGUUGGCGUACUGGUAACGCGUCUCCCUCCUAUGGAGAAGACUGCGGGUUCGAGUCCCGUACGGAACG [A15C A37U] | 0.624
33 | GUUCCGUUCGCGUAACGGUAACGCGUCUCCCUCCUAAGGAGAAGACUGCGGGUUCGAGUCCCGUACGGAACG [G9C U16C] | 0.731
34 | GUUCCGUGGGCGUAAUAGUAACGCGUCUCCCUCCUAAGGAGAAGACUGCGGGUUCCAGUCCCGUACGGAACG [U8G G17A G56C] | ≤ 0.5
35 | GUUCCGUUGGCGUAAUGGUAAAGCGUUUCCCUCCUAAGGAGAAGACUGCGGGUUCACGUCCCGUACGGAACG [C22A C27U G56A A57C] | ≤ 0.5
36 | GUUCCGUUGGCGUAAUGGUAACGCGUCUCACUCCUAAGGAGAAGACUGCGGGUUCGAGUCACGUACGGCACG [C30A C61A A69C] | 0.609
37 | GAUCCGUUGGCGUAAUGGUAACGCGUCUCCCUCCUAAGGAGAAGACAGCGGGUUCGAGUCCCGUCCGGAACG [U2A U47A A65C] | ≤ 0.5
38 | GUUCCGUUGGCGUAAUGGUAACGCGUUUCCCUCCUAAGGGGAAGACUGCGGGUUCGAGUCCCGUACGGAACG [C27U A40G] | 0.834
